The values that follow come from ChEMBL document CHEMBL2429849, “Substrate-based fragment identification for the development of selective, nonpeptidic inhibitors of striatal-enriched protein tyrosine phosphatase” (J Med Chem, 2013).

Bounds are passed on as bounds.

Data set [1] can be described thus: Effective permeability of the compound at pH 7.4 by PAMPA. Type of data set: ADME. To be noted: read-out: Peff. In general terms: The PAMPA barrier holds no transporters, so it reflects passive diffusion.
Data set [2] is filed under the species Homo sapiens. The experiment in a line: Selectivity ratio of Ki for human MKP5 to Ki for human STEP. The gist of the method:
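STEP, CD45, LAR and TC-PTP used pNPP (500 μM) in imidazole/NaCl pH 7.0 with Triton X-100, read at 405 nm for 20 min. MKP5 used DiFMUP in Tris-HCl pH 8.0. The enzyme's own pNPP KM was used in analysis; ratio of the Ki values.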

Data set [3] has as its target T1, Dual specificity protein phosphatase 10 (Homo sapiens, UniProt Q9Y6W6).
T1 sequence (Q9Y6W6 whole entry): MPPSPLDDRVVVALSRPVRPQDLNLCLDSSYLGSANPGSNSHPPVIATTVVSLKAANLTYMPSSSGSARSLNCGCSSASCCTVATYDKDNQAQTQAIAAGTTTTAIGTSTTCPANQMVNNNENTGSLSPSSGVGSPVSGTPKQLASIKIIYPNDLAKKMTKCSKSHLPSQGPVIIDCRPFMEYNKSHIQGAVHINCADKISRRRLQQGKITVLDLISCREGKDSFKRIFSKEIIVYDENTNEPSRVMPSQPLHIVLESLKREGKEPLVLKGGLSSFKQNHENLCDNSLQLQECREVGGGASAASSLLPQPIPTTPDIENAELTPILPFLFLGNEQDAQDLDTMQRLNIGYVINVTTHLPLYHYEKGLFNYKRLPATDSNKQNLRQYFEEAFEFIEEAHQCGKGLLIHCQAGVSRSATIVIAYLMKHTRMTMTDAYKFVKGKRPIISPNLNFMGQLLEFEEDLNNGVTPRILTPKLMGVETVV
As to the kind of experiment: Inhibition of human MKP5 using DiFMUP as substrate after 5 mins by spectrophotometric plate reader analysis. The gist of the method: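 The […] substrate was DiFMUP. Buffer was Tris-HCl pH 8.0 with Triton X-100 and 5 mM DTT. Inhibitor was preincubated with enzyme for 5 min at 27 °C before adding substrate. Ki from nonlinear regression of initial-rate substrate–velocity data at several inhibitor concentrations; at least duplicate.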

With `O=P(O)(O)[C@H](O)c1ccc(-c2cccc([C@@H](O)c3ccc(Cl)c(Cl)c3)c2)cc1`, the Papp in data set [1] was less than 0.1 ×10⁻⁶ cm/s. Also, the Ratio Ki in data set [2] came out at 41. Besides, the affinity in data set [3] corresponds to a Ki of 340 µM.

In the case of `O=P(O)(O)[C@H](O)c1ccc(-c2cccc([C@H](O)c3ccc(Cl)c(Cl)c3)c2)cc1`, the inhibition constant (Ki) (in general, a measure of affinity in units of concentration, obtained from inhibition or displacement) in data set [3] is greater than 500 µM.
